25 molecules from ChEMBL document CHEMBL3244238, “In search of anti-Trypanosoma cruzi drugs: new leads from a mouse model” (J Med Chem, 1977) can be followed below.

In series [1] the test system is Trypanosoma cruzi. Kind of series: Antitrypanosomal activity against Trypanosoma cruzi infected in albino CF1 mouse assessed as reduction in number of parasites in blood at 52 mg/kg/day, intramuscular treatment started on day 10 of infection up to day 14. It is filed as functional. As to conditions: for inhibition in vivo at 52 mg/kg/day: im. The method, boiled down: (§1)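 Male CF1 albino mice (4-10 weeks) infected intraperitoneally with 50 000 Brazil-strain T. cruzi trypomastigotes in Hanks' balanced salt solution, pH 7.2. Dosing was intramuscular, twice daily, from day 10 to day 13 afternoon or day 14 morning. Vehicle was 0.1% Tween 80 + 0.5% hydroxyethylcellulose. Seven mice per dose; dose given as total salt weight. Parasites/mL blood counted from day-14 smears; % suppression versus vehicle controls.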

Series [2] relates to Trypanosoma cruzi. Kind of series: Antitrypanosomal activity against Trypanosoma cruzi infected in albino CF1 mouse assessed as reduction in number of parasites in blood at 13 mg/kg/day, intramuscular treatment started on day 10 of infection up to day 14. Conditions: for inhibition in vivo at 13 mg/kg/day: im. In kind it is functional. The procedure, abridged: as §1
Series [3] relates to Trypanosoma cruzi. Kind of series: Antitrypanosomal activity against Trypanosoma cruzi infected in albino CF1 mouse assessed as reduction in number of parasites in blood at 104 mg/kg/day, intramuscular treatment started on day 10 of infection up to day 14. In kind it is functional. Conditions: for inhibition in vivo at 104 mg/kg/day: im. The procedure, abridged:
as §1

In series [4] the test system is Trypanosoma cruzi. Description: Potency index, ratio of nifurtimox SD90 to compound SD90 for Trypanosoma cruzi infected in albino CF1 mouse assessed as reduction in number of parasites in blood. In kind it is functional. The method, boiled down:
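Index = nifurtimox SD90 ÷ test-compound SD90. SD values were read graphically from log-probit plots of % parasitemia suppression versus dose (mg/kg/day) in intramuscularly treated, T. cruzi-infected CF1 mice. A lower SD level was used when SD90 was unattainable. For salts, doses were given by total weight, and the index was multiplied by the reciprocal of the base fraction.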

In series [5] the test system is Trypanosoma cruzi. Description: Antitrypanosomal activity against Trypanosoma cruzi infected in albino CF1 mouse assessed as reduction in number of parasites in blood intramuscularly treated daily from day 10 of infection up to day 14. It is filed as functional. The method, boiled down: (§2)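 Male CF1 albino mice (4-10 weeks) were infected ip with 50 000 Brazil-strain trypomastigotes in 0.2 mL Hanks' BSS, pH 7.2. Dosing was intramuscular, twice daily in 0.1% Tween 80/0.5% hydroxyethylcellulose, from day 10 through day 13 pm or day 14 am. Three fourfold-spaced doses were given, 7 mice per dose, with vehicle-only controls. Parasites/mL of blood were counted from day-14 smears.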

The test system of series [6] is Trypanosoma cruzi. Kind of series: Antitrypanosomal activity against Trypanosoma cruzi infected in albino CF1 mouse assessed as reduction in number of parasites in blood at 3.25 mg/kg/day, intramuscular treatment started on day 10 of infection up to day 14. It is filed as functional. Conditions: for inhibition in vivo at 3.25 mg/kg/day: im. The procedure, abridged: as §2

The test system of series [7] is Trypanosoma cruzi. Kind of series: Antitrypanosomal activity against Trypanosoma cruzi infected in albino CF1 mouse assessed as reduction in number of parasites in blood at 26 mg/kg/day, intramuscular treatment started on day 10 of infection up to day 14. It is filed as functional. As to conditions: for inhibition in vivo at 26 mg/kg/day: im. The procedure, abridged: as §2

The next series relates to Mus musculus. Kind of series: Toxicity in albino CF1 mouse at 104 mg/kg/day, intramuscular treatment started on day 10 of trypanosomal infection up to day 14. It is filed as organism-based. As to conditions: in vivo, im. On the set-up: route intramuscular.

Active and inactive are the calls of the source. The calls are words filed in the database; no cut-off is given here.

On to `COc1cc(NCCCN2CCN(CCCNc3cc(OC)cc4cccnc34)CC2)c2ncccc2c1`, for which the inhibition result in the series on Trypanosoma cruzi [1], in the series on Trypanosoma cruzi [2] and in the series on Trypanosoma cruzi [3] was “inactive” throughout.

For the molecule `COc1cc(NC(C)CCN)c2nc(C)ccc2c1.Cl.O` (stereo not drawn), in the series with Trypanosoma cruzi [4], the Ratio is 3.9. The SD80 in the series on Trypanosoma cruzi [5] is 10.5 mg/kg. In the series on Trypanosoma cruzi [6], the inhibition in vivo at 3.25 mg/kg/day was determined as 38%. The inhibition in vivo at 13 mg/kg/day in the series with Trypanosoma cruzi [2] came out at 86%. The inhibition in vivo at 26 mg/kg/day in the series with Trypanosoma cruzi [7] was determined as 82%.

`COc1c(NC(C)CCN)cc(OC)c2c(C)ccnc12` (stereo not drawn): the Ratio entry with Trypanosoma cruzi [4] was “inactive”. The inhibition result with Trypanosoma cruzi [1], with Trypanosoma cruzi [2] and in the series on Trypanosoma cruzi [3] was “inactive” each time.

Take `Nc1nc(/C=C/c2ccc([N+](=O)[O-])o2)no1`: the Ratio in the series with Trypanosoma cruzi [4] came to 1.13. Further, the SD90 with Trypanosoma cruzi [5] is 48.5 mg/kg. For the same molecule, the inhibition in vivo at 3.25 mg/kg/day in the series on Trypanosoma cruzi [6] was found to be 49%. For the same molecule, in the series with Trypanosoma cruzi [7], the inhibition in vivo at 26 mg/kg/day was determined as 91%. In addition, the inhibition in vivo at 104 mg/kg/day in the series on Trypanosoma cruzi [3] was found to be 90%.

In the case of `CCN(CC)CCCCCCNc1cc(OC)cc2c(C)ccnc12`, the Ratio result in the series with Trypanosoma cruzi [4] is “inactive”. Further, the inhibition result with Trypanosoma cruzi [6], with Trypanosoma cruzi [2] and in the series with Trypanosoma cruzi [7] was “inactive” throughout.

Turning to `COc1cc(NC(C)CCCN)c(OC)c2c(C)cc(C)nc12` (stereo not drawn), the inhibition entry with Trypanosoma cruzi [1], with Trypanosoma cruzi [2] and in the series on Trypanosoma cruzi [3] was “inactive” in each case.

For the molecule `N=C(N)c1ccc(-c2ccc(-c3ccc(C(=N)N)cc3)o2)cc1`, the inhibition entry in the series with Trypanosoma cruzi [1], with Trypanosoma cruzi [2] and in the series with Trypanosoma cruzi [3] was “inactive” throughout.

As to `CC(C)NCC1CCc2cc(CO)c([N+](=O)[O-])cc2N1` (stereo not drawn), the inhibition entry with Trypanosoma cruzi [1], with Trypanosoma cruzi [2] and in the series on Trypanosoma cruzi [3] was “inactive” in each case.

Consider `COc1cc(NC(C)CCCN)c(OC)c2c(C)ccnc12.O=C(O)c1ccc(O)cc1O` (stereo not drawn), for which the inhibition entry with Trypanosoma cruzi [1], in the series with Trypanosoma cruzi [2] and in the series on Trypanosoma cruzi [3] was “inactive” in each case.

Regarding `Nc1ccc(C(c2ccc(N)cc2)c2ccc(N)cc2)cc1.O=C(O)c1cc2ccccc2c(Cc2c(O)c(C(=O)O)cc3ccccc23)c1O`, the Ratio in the series with Trypanosoma cruzi [4] turned out to be 0.3. Further, the SD50 with Trypanosoma cruzi [5] turned out to be 96 mg/kg.

Take `COc1cc(NC(C)CCN)c2ncc(C)cc2c1.O=P(O)(O)O` (stereo not drawn): the Ratio with Trypanosoma cruzi [4] is recorded as >9.2. Also, the SD90 with Trypanosoma cruzi [5] was <3.25 mg/kg. In addition, the inhibition in vivo at 3.25 mg/kg/day with Trypanosoma cruzi [6] is 92%. Also, in the series on Trypanosoma cruzi [2], the inhibition in vivo at 13 mg/kg/day came out at 98%. The inhibition in vivo at 26 mg/kg/day with Trypanosoma cruzi [7] was 99%.

On to `Nc1ccc(C(c2ccc(N)cc2)c2ccc(N)cc2)cc1`, for which the inhibition in vivo at 3.25 mg/kg/day in the series with Trypanosoma cruzi [6] was 43%. In addition, the inhibition in vivo at 26 mg/kg/day in the series on Trypanosoma cruzi [7] came out at 39%. Besides, the inhibition in vivo at 104 mg/kg/day with Trypanosoma cruzi [3] stood at 52%.

Take `Nc1nc(N)c2c(n1)CCC(S(=O)(=O)c1ccc3ccccc3c1)C2` (stereo not drawn): the inhibition result in the series with Trypanosoma cruzi [1], in the series with Trypanosoma cruzi [2] and in the series with Trypanosoma cruzi [3] was “inactive” throughout.

In the case of `CCCNCCCCCNc1cc(OC)cc2cccnc12.O=P(O)(O)O`, the Ratio in the series with Trypanosoma cruzi [4] stood at 1.2. In the series with Trypanosoma cruzi [5], the SD90 is 43.5 mg/kg. The inhibition in vivo at 52 mg/kg/day in the series with Trypanosoma cruzi [1] was 93%. In addition, the inhibition in vivo at 13 mg/kg/day in the series on Trypanosoma cruzi [2] came out at 54%. Further, the inhibition in vivo at 104 mg/kg/day with Trypanosoma cruzi [3] came to 99%.

Consider `Cc1cc(NCCCCCCNc2cc(C)nc3ccc(N)cc23)c2cc(N)ccc2n1`, for which the inhibition entry in the series on Trypanosoma cruzi [1], in the series on Trypanosoma cruzi [2] and in the series on Trypanosoma cruzi [3] was “inactive” in each case.

For `c1ccc(C2CN3CCSC3=N2)cc1` (stereo not drawn), the inhibition result with Trypanosoma cruzi [1], in the series on Trypanosoma cruzi [2] and with Trypanosoma cruzi [3] was “inactive” throughout.

On to `Nc1nc(N)c2cc(S(=O)(=O)c3ccc4ccccc4c3)ccc2n1`, for which the inhibition entry in the series on Trypanosoma cruzi [1], in the series on Trypanosoma cruzi [2] and in the series on Trypanosoma cruzi [3] was “inactive” each time.

On to `O=C(O)c1[nH]c(=O)[nH]c(=O)c1F`, for which the inhibition result with Trypanosoma cruzi [1], with Trypanosoma cruzi [2] and in the series with Trypanosoma cruzi [3] was “inactive” in each case.

As for `NC1(C(=O)O)CCCC1`, the inhibition entry with Trypanosoma cruzi [1], in the series on Trypanosoma cruzi [2] and in the series with Trypanosoma cruzi [3] was “inactive” throughout.

On to `COc1cc(NC(C)CCN)c2ncccc2c1.Cl` (stereo not drawn), for which, in the series on Trypanosoma cruzi [4], the Ratio turned out to be 3.8. Also, the SD90 in the series on Trypanosoma cruzi [5] amounted to 21.8 mg/kg. Moreover, in the series with Trypanosoma cruzi [1], the inhibition in vivo at 52 mg/kg/day was determined as 97%. In the series on Trypanosoma cruzi [2], the inhibition in vivo at 13 mg/kg/day is 80%. Moreover, in the series with Trypanosoma cruzi [3], the inhibition in vivo at 104 mg/kg/day was determined as 100%.

Turning to `CC1CS(=O)(=O)CCN1/N=C/c1ccc([N+](=O)[O-])o1` (stereo not drawn) [NIFURTIMOX], the Ratio in the series with Trypanosoma cruzi [4] is reported as 1. Besides, the SD90 in the series with Trypanosoma cruzi [5] was found to be 41.5 mg/kg. The inhibition in vivo at 52 mg/kg/day in the series on Trypanosoma cruzi [1] turned out to be 92%. Also, in the series on Trypanosoma cruzi [2], the inhibition in vivo at 13 mg/kg/day is 57%. Further, the inhibition in vivo at 104 mg/kg/day with Trypanosoma cruzi [3] is 99%.

Regarding `CCN(CC)CCCNc1cc(OC)c2nc(C)ccc2c1OC.O=C(O)c1ccc(O)cc1O`, the inhibition entry in the series on Trypanosoma cruzi [1], in the series with Trypanosoma cruzi [2] and in the series with Trypanosoma cruzi [3] was “inactive” each time.

Consider `COc1cc(NC(C)CCN)c2nccc(C)c2c1` (stereo not drawn), for which the Ratio result in the series on Trypanosoma cruzi [4] is “inactive”. Further, the inhibition entry in the series on Trypanosoma cruzi [1], with Trypanosoma cruzi [2] and in the series with Trypanosoma cruzi [3] was “inactive” throughout.

Consider `COc1cc(NC(C)CCN)c2ncccc2c1/N=N/c1ccc(C(=O)O)cc1` (stereo not drawn), for which the Ratio with Trypanosoma cruzi [4] is on record as >4. Besides, the SD90 in the series on Trypanosoma cruzi [5] was <3 mg/kg. Further, the inhibition in vivo at 52 mg/kg/day in the series on Trypanosoma cruzi [1] came out at 99%. In the series on Trypanosoma cruzi [2], the inhibition in vivo at 13 mg/kg/day is 98%. In the series with Trypanosoma cruzi [3], the inhibition in vivo at 104 mg/kg/day is 100%.

For the molecule `Cc1ccc(C[P+](c2ccccc2)(c2ccccc2)c2ccccc2)cc1.[Cl-]`, the Ratio with Trypanosoma cruzi [4] was determined as 3.6. The SD80 in the series with Trypanosoma cruzi [5] turned out to be 13 mg/kg. Also, in the series on Trypanosoma cruzi [6], the inhibition in vivo at 3.25 mg/kg/day is 80%. Besides, the inhibition in vivo at 26 mg/kg/day with Trypanosoma cruzi [7] worked out at 85%. Further, in the series with Mus musculus, the Activity entry was “Toxic”.
